Assay results from different studies.
Each line is one published result; the experiments were not run side by side.
Target: Phosphorylase b kinase gamma catalytic chain, liver/testis isoform (PHKG2, Homo sapiens, UniProt P15735)
Sequence (P15735 1-406, as in one of the studies): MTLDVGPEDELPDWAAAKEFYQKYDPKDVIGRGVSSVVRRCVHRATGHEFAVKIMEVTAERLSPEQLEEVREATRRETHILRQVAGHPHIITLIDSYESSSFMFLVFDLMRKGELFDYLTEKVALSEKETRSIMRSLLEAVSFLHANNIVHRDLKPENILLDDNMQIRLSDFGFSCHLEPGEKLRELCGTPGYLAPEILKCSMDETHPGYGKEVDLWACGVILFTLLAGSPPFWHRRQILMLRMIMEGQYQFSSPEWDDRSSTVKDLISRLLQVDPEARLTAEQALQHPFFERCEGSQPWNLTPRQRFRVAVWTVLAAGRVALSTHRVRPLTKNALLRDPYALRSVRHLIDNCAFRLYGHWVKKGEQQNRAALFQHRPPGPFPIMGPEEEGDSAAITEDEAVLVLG

| SMILES | assay | system | conditions | measurement | result |
| --- | --- | --- | --- | --- | --- |
| COc1ccc2c(c1)O[C@H](c1ccc(OC)c(OC)c1)C[C@@H]2NC(=O)C1(c2ccc3c(c2)OC(F)(F)O3)CC1 | cell-free assay, competition with immobilised ligand | – | 1 µM | remaining binding | 93% |
| CNC(=O)c1cc(Oc2ccc(NC(=O)Nc3ccc(Cl)c(C(F)(F)F)c3)cc2)ccn1 | cell-free assay | – | 0.5 µM | remaining signal | 91.3% |
| Cc1ccc(C(=O)Nc2ccc(CN3CCN(C)CC3)c(C(F)(F)F)c2)cc1C#Cc1cnc2cccnn12 | enzyme activity, inhibitor | – | 23.5 nM | remaining activity | 100% |
| CCCOc1ccc(OC)c(F)c1C(=O)c1ccc(C(=O)N[C@@H]2CNC[C@H]2NC(=O)c2ccc3[nH]ncc3c2)cc1 | enzyme activity, inhibitor | – | 10 µM | remaining activity | 51% |
| O=C(Nc1cnn(-c2csc(C(=O)NC3COC3)c2)c1)Nc1ccccc1Cl | enzyme activity, inhibitor | – | 5 µM | remaining activity | 101% |
| CCN1CCN(Cc2ccc(NC(=O)c3ccc(C)c(Oc4ccnc5[nH]ccc45)c3)cc2C(F)(F)F)CC1 | target engagement in cells, inhibitor, chemoproteomics | Huh-7 | 10 µM | inhibition | -12.3% |
| CCCCNc1ncc2c(-c3ccc(F)cc3)nn(C[C@H]3CC[C@H](N)CC3)c2n1 | target engagement in cells, inhibitor, chemoproteomics | – | 20 mM | inhibition | -3.3% |
| CC(=O)N1CCC(c2ccc(C(=O)NC3=NCCN3)cc2C(F)(F)F)CC1 | cell-free assay, competition with immobilised ligand | – | 1 µM | remaining binding | 100% |
| CC(C)(C)c1nc(-c2cccc(NS(=O)(=O)c3c(F)cccc3F)c2F)c(-c2ccnc(N)n2)s1 | enzyme activity, inhibitor, radiometric | – | 1 µM | remaining activity | 88% |
| CCC(=O)N[C@@H]1CC[C@H](C(=O)N(C)c2ccc(-c3nc4ccccc4o3)cc2)C1 | cell-free assay, competition with immobilised ligand | – | 1 µM | remaining binding | 100% |
| COc1cccc2c(NCc3ccccc3)nc(-n3c(N)nc4ccccc43)nc12 | target engagement in cells, inhibitor, chemoproteomics | – | 20 mM | inhibition | 4.6% |
| CCc1ccccc1C(=O)Nc1n[nH]c2c(C)c(F)c(C3C(C#N)=C(C)N(C)C(C)=C3C#N)cc12 | cell-free assay, competition with immobilised ligand | – | 1 µM | remaining binding | 81% |
| Cc1ccc(NC(=O)c2ccc(C)c(C(F)(F)F)c2)cc1C#Cc1nn(C2CCC(O)CC2)c2ncnc(N)c12 (stereo not shown) | cell-free assay | – | 10 µM | remaining signal | 113% |
| Cc1cc(NC(=O)c2cccc3cc(-c4cccc5[nH]nc(N)c45)ccc23)ccc1F | enzyme activity, inhibitor | – | 0.1 µM | activity vs control | 87% |
| O=C1NC(=O)c2cc(Nc3ccc(F)cc3)c(Nc3ccc(F)cc3)cc21 | cell-free assay | – | 0.5 µM | remaining signal | 97.1% |
| CCN(CC)c1ccc(C2=NNC(=O)CC2C)cc1[N+](=O)[O-] (stereo not shown) | enzyme activity, inhibitor | – | 10 µM | remaining activity | 107% |
| CC(C)c1ccc(NC(=O)c2cccs2)c(-c2nc3ccccc3[nH]c2=O)c1 | enzyme activity, inhibitor | – | 1 µM | activity vs control | 96% |
| COc1cc2ncnc(Nc3ccc(Oc4ccccc4)c(C)c3C)c2cc1OC | enzyme activity, inhibitor | – | 1 µM | inhibition | 2% |
| Nc1nc(Nc2ccc(S(N)(=O)=O)cc2)nn1C(=O)c1c(F)cccc1F | cell-free assay | – | 0.5 µM | remaining signal | 102% |
| CCCCN(CCCC)C(=O)CN1C[C@H](c2cc(OC)c3c(c2)OCO3)[C@@H](C(=O)O)[C@@H]1CC(C)(C)CCC | cell-free assay, competition with immobilised ligand | – | 1 µM | remaining binding | 100% |
| O=C1Nc2ccc(Cl)cc2C1=Cc1cc(Cl)c(O)c(Cl)c1 | cell-free assay | – | 0.5 µM | remaining signal | 98.4% |
| CCN(CC)CCNC(=O)c1c(C)[nH]c(/C=C2\C(=O)Nc3ccc(F)cc32)c1C | enzyme activity, inhibitor | – | 0.3 µM | inhibition | 81% |
| CO[C@@H](C)c1c(Nc2ccc([C@H](N(C)C(=O)C3CCS(=O)(=O)CC3)C(F)(F)F)cc2)cnc2cc(Cl)nn12 | cell-free assay, competition with immobilised ligand | – | 1 µM | remaining binding | 96% |
| CC(C)(O)[C@H]1CC[C@H](Nc2ccc3ncc(-c4cccc(C(F)(F)F)c4)n3n2)CC1 | enzyme activity, inhibitor | – | 1 µM | remaining activity | 99.4% |
| CC(=O)N1CCC(c2ccc(C(=O)NC(=N)N)cc2C(F)(F)F)CC1 | cell-free assay, competition with immobilised ligand | – | 1 µM | remaining binding | 100% |
| Cc1ccc(Nc2nccc(N(C)c3ccc4c(C)n(C)nc4c3)n2)cc1S(N)(=O)=O | enzyme activity, inhibitor | – | 10 µM | inhibition | -2% |
| CS(=O)(=O)CCNCc1ccc(-c2ccc3ncnc(Nc4ccc(OCc5cccc(F)c5)c(Cl)c4)c3c2)o1 | cell-free assay | – | 0.5 µM | remaining signal | 99.5% |
| Cn1nc(C(F)(F)F)cc1-c1cnc(N2CCc3cc(S(=O)(=O)Nc4c(F)cc(Cl)cc4F)cc(N4CCCC4=O)c32)nc1 | cell-free assay, competition with immobilised ligand | – | 1 µM | remaining binding | 96% |
